Test results taken from paper PMC6880868 (Cancer cell, 2019).
Where two headings read alike, the source gives them in different places. One block for each compound: values may come before it.

What was measured:
[1] = molecular target: T1, STAT3 (Homo sapiens, UniProt P40763); assay: STAT3 protein degradation in human cells; format: cell-based; conditions: for effect on SD-36-induced depletion of STAT3 protein: co-treatment with SD-36; for effect on the levels of STAT3 protein: 10 μM, 3 hr MOLM-16 or 24 hr SU-DHL-1
Procedure, shortened: (§1)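 Treated cells were lysed in cell lysis buffer, resolved by SDS-PAGE, transferred to PVDF and probed by immunoblotting.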
Target sequence in this assay (P40763 whole entry): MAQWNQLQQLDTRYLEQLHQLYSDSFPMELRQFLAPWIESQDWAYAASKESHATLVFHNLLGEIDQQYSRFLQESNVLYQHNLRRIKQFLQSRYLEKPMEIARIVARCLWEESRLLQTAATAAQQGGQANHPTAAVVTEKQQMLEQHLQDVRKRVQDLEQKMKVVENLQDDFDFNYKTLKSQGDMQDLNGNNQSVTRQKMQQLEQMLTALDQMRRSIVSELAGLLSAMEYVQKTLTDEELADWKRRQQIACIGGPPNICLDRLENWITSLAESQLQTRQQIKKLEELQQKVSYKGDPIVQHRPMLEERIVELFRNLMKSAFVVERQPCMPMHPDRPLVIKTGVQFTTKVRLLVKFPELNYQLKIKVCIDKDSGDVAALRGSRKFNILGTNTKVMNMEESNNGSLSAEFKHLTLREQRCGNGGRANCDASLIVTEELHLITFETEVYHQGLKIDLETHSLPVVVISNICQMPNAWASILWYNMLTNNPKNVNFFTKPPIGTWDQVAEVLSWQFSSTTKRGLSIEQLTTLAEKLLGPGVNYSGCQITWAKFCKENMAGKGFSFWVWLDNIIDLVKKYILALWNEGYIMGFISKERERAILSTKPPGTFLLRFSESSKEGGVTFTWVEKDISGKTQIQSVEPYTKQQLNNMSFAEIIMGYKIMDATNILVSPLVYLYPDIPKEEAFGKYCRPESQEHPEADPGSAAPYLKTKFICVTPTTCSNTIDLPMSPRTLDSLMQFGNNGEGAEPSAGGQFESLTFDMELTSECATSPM

[2] = molecular target: T1, STAT3; assay: Pharmacodynamics: STAT3 protein in xenograft tumors; format: in vivo, NOD/SCID mice bearing human xenograft tumors; conditions: 100 mg/kg i.v.
Target sequence in this assay (P40763 whole entry): as above

[3] = molecular target: transcriptional activity of STAT3; assay: STAT3-luciferase reporter assay; format: cell-based, human
[4] = tested on: MOLM-16 cells; assay: RNA-seq analysis, MOLM-16; format: cell-based, human; conditions: MOLM-16, 24 hr
[5] = tested on: MOLM-16 and SU-DHL-1 cell lines; assay: Cell cycle analysis by flow cytometry; format: cell-based, human; conditions: 1 μM, 48 hr
Procedure, shortened: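 After treatment, cells were washed twice in cold PBS and fixed overnight in 50% ethanol. They were stained 1 hr at 4°C with PI (50 μg/ml) plus DNase-free RNase A (0.2 μg/ml), then analysed by flow cytometry.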

[6] = molecular target: monomeric and dimeric STAT3 protein (Homo sapiens, UniProt P40763); assay: Native electrophoresis and immunoblotting of STAT3 monomer/dimer; format: cell-based; conditions: MOLM-16, 5 hr
Sequence of monomeric and dimeric STAT3 protein (P40763 whole entry): as above

[7] = tested on: SU-DHL-1; assay: RNA-seq analysis, SU-DHL-1; format: cell-based, human; conditions: SU-DHL-1, 24 hr
[8] = molecular target: T1, STAT3; assay: Fluorescence polarization; format: binding
Procedure, shortened: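 Competitive fluorescence polarisation assay. Recombinant STAT3 (25 nM) was premixed 5 min with 2.5 nM 5-FAM-labelled STAT3 SH2-domain ligand. The mix was added to serially diluted test compound and read after 1 hr at room temperature. Buffer: 50 mM NaCl, 10 mM HEPES pH 7.5, 1 mM EDTA, 0.01% Triton X-100, 2 mM DTT. IC50 came from nonlinear regression and was converted to Ki.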
Target sequence in this assay (P40763 127-688): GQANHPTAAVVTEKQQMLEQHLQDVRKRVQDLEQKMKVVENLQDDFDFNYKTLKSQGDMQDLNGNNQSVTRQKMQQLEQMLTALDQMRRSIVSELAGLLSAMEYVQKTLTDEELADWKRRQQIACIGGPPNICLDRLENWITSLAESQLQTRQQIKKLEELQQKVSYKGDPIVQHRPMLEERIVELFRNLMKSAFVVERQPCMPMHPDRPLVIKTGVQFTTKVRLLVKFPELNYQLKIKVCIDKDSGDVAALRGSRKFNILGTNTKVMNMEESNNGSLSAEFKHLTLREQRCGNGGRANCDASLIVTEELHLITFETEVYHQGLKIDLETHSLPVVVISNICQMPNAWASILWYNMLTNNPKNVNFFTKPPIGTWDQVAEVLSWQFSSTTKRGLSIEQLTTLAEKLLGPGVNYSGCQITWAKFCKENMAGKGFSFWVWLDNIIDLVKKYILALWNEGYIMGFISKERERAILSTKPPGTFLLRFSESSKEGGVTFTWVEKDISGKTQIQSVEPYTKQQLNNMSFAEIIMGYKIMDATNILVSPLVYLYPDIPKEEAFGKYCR

[9] = molecular target: STAT4 (Homo sapiens, UniProt Q14765); assay: Bio-Layer Interferometry binding, STAT4
Sequence of STAT4 (Q14765 133-705): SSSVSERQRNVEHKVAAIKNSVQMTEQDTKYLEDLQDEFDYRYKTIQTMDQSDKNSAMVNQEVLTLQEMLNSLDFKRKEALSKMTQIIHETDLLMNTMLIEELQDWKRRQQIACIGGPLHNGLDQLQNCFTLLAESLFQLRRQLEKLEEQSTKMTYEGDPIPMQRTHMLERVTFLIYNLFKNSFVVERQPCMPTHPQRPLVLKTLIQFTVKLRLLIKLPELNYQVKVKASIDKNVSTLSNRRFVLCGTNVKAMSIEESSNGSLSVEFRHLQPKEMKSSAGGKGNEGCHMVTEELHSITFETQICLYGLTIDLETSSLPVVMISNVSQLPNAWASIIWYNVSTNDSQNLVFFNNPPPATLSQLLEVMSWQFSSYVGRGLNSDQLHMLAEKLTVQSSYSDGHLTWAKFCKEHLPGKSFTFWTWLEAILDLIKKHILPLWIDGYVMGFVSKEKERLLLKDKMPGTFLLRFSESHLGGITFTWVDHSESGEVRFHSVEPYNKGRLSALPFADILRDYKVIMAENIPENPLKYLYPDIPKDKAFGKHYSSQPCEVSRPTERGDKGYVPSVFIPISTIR
Procedure, shortened: (§2)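 Purified recombinant human STAT proteins were biotinylated, then direct binding of the test compound was measured by Bio-Layer Interferometry to give Kd.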

[10] = molecular target: T1, STAT3; assay: Bio-Layer Interferometry binding, STAT3
Procedure, shortened: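 Recombinant human STAT3 was biotinylated and binding measured by Bio-Layer Interferometry for Kd. Selectivity was taken from Kd values against other STATs.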
Target sequence in this assay (P40763 127-688): as the sequence (P40763 127-688) above

[11] = molecular target: STAT1 (Homo sapiens, UniProt P42224); assay: Bio-Layer Interferometry binding, STAT1
Sequence of STAT1 (P42224 132-713): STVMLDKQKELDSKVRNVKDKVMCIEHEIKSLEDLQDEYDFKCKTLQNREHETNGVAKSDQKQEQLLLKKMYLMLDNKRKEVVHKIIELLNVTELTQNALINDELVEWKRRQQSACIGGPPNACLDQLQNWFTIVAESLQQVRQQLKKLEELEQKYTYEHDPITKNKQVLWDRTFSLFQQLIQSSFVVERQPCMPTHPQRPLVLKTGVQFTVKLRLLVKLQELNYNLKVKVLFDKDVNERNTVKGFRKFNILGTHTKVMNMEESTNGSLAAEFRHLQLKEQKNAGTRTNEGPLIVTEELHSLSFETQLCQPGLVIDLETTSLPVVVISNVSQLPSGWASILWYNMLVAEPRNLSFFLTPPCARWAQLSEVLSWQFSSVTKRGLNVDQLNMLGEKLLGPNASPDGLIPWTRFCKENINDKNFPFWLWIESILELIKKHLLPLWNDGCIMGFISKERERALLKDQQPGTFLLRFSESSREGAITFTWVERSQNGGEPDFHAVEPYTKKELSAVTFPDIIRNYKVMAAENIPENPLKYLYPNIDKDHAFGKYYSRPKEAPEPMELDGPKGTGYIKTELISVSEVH
Procedure, shortened: as §2

[12] = tested on: c-Myc; STAT3 Y705 phosphorylation; assay: Immunoblotting of c-Myc and pSTAT3; format: cell-based, human; conditions: concentrations as high as 10 μM
Procedure, shortened: as §1

[13] = tested on: leukemia and lymphoma cell lines; assay: 4-day CellTiter Glo cell viability assay, leukemia and lymphoma cell line panel; format: cell-based, human
[14] = tested on: MOLM-16; assay: 4-day CellTiter Glo cell viability assay, MOLM-16; format: cell-based; conditions: Homo sapiens, MOLM16, 96 h, read-out: IC50, growth inhibition
[15] = tested on: MOLM-16 tumors; assay: MOLM-16 xenograft efficacy; format: in vivo, NOD/SCID female mice; conditions: 100 mg/kg twice weekly for 4 weeks
Procedure, shortened: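 NOD/SCID female mice were injected subcutaneously in 5 mg/ml Matrigel with MOLM-16 (3 × 10^6), SU-DHL-1 (1 × 10^7) or SUP-M2 (1 × 10^7) cells. At about 150 mm3, mice were size-matched and randomised. Test compound or vehicle (10% PEG400 + 90% PBS) was given on the indicated schedules. Tumours were measured 2–3 times weekly, with volume = length×width²/2. TGI was calculated from group medians.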

[16] = molecular target: DNA binding activity of STAT3 (Homo sapiens, UniProt P40763); assay: STAT3 DNA binding activity assay on nuclear extracts; format: cell-based; conditions: 10 μM, 8 hr, MOLM-16 and SU-DHL-1
Sequence of DNA binding activity of STAT3 (P40763 whole entry): as the sequence (P40763 whole entry) above
Procedure, shortened: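 Nuclear extraction: cells were swelled 15 min on ice in hypotonic HEPES pH 7.9/10 mM KCl buffer with DTT and phosphatase/protease inhibitors. NP-40 was added (0.5% final), and nuclei were extracted 15 min at 4°C in 0.4 M NaCl HEPES buffer, then cleared at 5,000 × g. ELISA: 5 μg extract was bound 1 hr at room temperature in TransAM STAT ELISA wells. Wells then received STAT antibody (1:1000, 1 hr), HRP secondary (1 hr) and colour development.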

[17] = tested on: ~5500 proteins quantified in each cell line; assay: Multiplexed quantitative proteomics in cell lines; format: cell-based, human; conditions: 10 μM, 2.5 hr, three cell lines, p≤0.05
Procedure, shortened: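 Cells were exposed to test compound, then analysed by multiplexed quantitative proteomics. Significance was assessed by Student's t-test.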

[18] = Homo sapiens, MOLM16, 24 h, read-out: IC50, transcriptional activity of STAT3
[19] = Homo sapiens, read-out: IC50, inhibition of transcriptional activity of STAT3

effect on SD-36-induced depletion of STAT3 protein [1]: blocked
SMILES: NS(=O)(=O)OC[C@@H]1C[C@@H](n2ccc3c(N[C@H]4CCc5ccccc54)ncnc32)C[C@@H]1O [MLN4924, reference compound]

SMILES: CN1C(=O)CCC(N2Cc3c(C#CCCCCCC(=O)N4CC[C@H]5CC[C@@H](C(=O)N[C@@H](CCC(N)=O)C(=O)NC(c6ccccc6)c6ccccc6)N5C(=O)[C@@H](NC(=O)c5cc6cc(C(F)(F)P(=O)(O)O)ccc6[nH]5)C4)cccc3C2=O)C1=O (stereo partly drawn) [SD-36Me, ((2-(((5S,8S,10aR)-8-(((S)-5-amino-1-(benzhydrylamino)-1,5-dioxopentan-2-yl)carbamoyl)-3-(8-(2-(1-methyl-2,6-dioxopipehdin-3-yl)-1-oxoisoindolin-4-yl)oct-7-ynoyl)-6-oxodecahydropyrrolo[1,2-a][1,5]diazocin-5-yl)carbamoyl)-1H-indol-5-yl)difluoromethyl)phosphonic acid]
effect on protein levels of STAT3 in MOLM-16 tumors [2]: no significant effect | IC50 ([3]; read-out: IC50, transcriptional activity of STAT3, MOLM-16 STAT3-dependent luciferase reporter cell line, 24 hr): ~10000 nM | effect on the levels of STAT3 protein [1]: no significant effect | genes up- or down-regulated ≥2-fold (p≤0.05), total [4]: 13 genes | cell cycle effect [5]: modest G1 arrest | concentration diminishing STAT3 dimers [6]: ~ 10 μM | genes differentially regulated (≥2-fold, p≤0.05) [7]: 28 genes

SMILES: CN1CC[C@H]2CC[C@@H](C(=O)N[C@@H](CCC(N)=O)C(=O)NCc3ccccc3)N2C(=O)[C@@H](NC(=O)c2cc3cc(C(F)(F)P(=O)(O)O)ccc3[nH]2)C1 [SI-108, ((2-(((5S,8S,10aR)-8-(((S)-5-amino-1-(benzylamino)-1,5-dioxopentan-2-yl)carbamoyl)-3-methyl-6-oxodecahydropyrrolo[1,2-a][1,5]diazocin-5-yl)carbamoyl)-1H-indol-5-yl)difluoromethyl)phosphonic acid]
IC50 [3, 18]: ~10000 nM | IC50 [3, 19]: ~3000 nM | effect on SD-36-induced depletion of STAT3 protein [1]: blocked | Ki [8]: 11 nM

SMILES: CC(=O)N1CC[C@H]2CC[C@@H](C(=O)N[C@@H](CCC(N)=O)C(=O)NC(c3ccccc3)c3ccccc3)N2C(=O)[C@@H](NC(=O)c2cc3cc(C(F)(F)P(=O)(O)O)ccc3[nH]2)C1 [SI-109, ((2-(((5S,8S,10aR)-3-acetyl-8-(((S)-5-amino-1-(benzhydrylamino)-1,5-dioxopentan-2-yl)carbamoyl)-6-oxodecahydropyrrolo[1,2-a][1,5]diazocin-5-yl)carbamoyl)-1H-indol-5-yl)difluoromethyl)phosphonic acid]
Kd [9]: 1000 to 2000 nM | effect on protein levels of STAT3 in MOLM-16 tumors [2]: no significant effect | Kd [10]: ~50 nM | binding selectivity for STAT3 over STAT1 and STAT4 ([10]; BLI Kd): ~ 20 fold | IC50 [3, 18]: ~10000 nM | IC50 [3, 19]: ~3000 nM | effect on the levels of STAT3 protein [1]: no significant effect | Kd [11]: 1000 to 2000 nM | inhibition of STAT3 Y705 phosphorylation and suppression of c-Myc expression [12]: ineffective | cell lines with moderate growth-inhibitory activity ([13]; 18 leukemia and lymphoma cell lines): 1 of these 18 | growth-inhibitory activity in a large number of human cancer cell lines ([13]; initial testing): no appreciable growth-inhibitory activity | IC50 [14]: ~3000 nM | effect on the growth of MOLM-16 tumors [15]: no effect | concentration diminishing STAT3 dimers [6]: ~ 10 μM | DNA binding activity of STAT3 [16]: only modestly reduces | proteome-wide selectivity [17]: no measurable effect | Ki [8]: 9 nM

effect on SD-36-induced depletion of STAT3 protein [1]: blocked
SMILES: CC(C)C[C@H](NC(=O)[C@H](CCc1ccccc1)NC(=O)CN1CCOCC1)C(=O)N[C@@H](Cc1ccccc1)C(=O)N[C@@H](CC(C)C)C(=O)[C@@]1(C)CO1 [carfilzomib, reference compound]

SMILES: NC(=O)CC[C@H](NC(=O)[C@@H]1CCC2CCCC[C@H](NC(=O)c3cc4cc(OP(=O)(O)O)ccc4[nH]3)C(=O)N21)C(=O)NCc1ccccc1 (stereo partly drawn) [compound 2, 2-((3S,6S)-3-((S)-5-Amino-1-(benzylamino)-1,5-dioxopentan-2-ylcarbamoyl)-5-oxodecahydropyrrolo[1,2-a]azocin-6-ylcarbamoyl)-1H-indol-5-yl dihydrogen phosphate]
suppressing STAT3 activity in cells ([3]; cells): ineffective | Ki [8]: 39 nM

SMILES: NC(=O)CC[C@H](NC(=O)[C@@H]1CCC2CCCC[C@H](NC(=O)c3cc4cc(C(F)(F)P(=O)(O)O)ccc4[nH]3)C(=O)N21)C(=O)NCc1ccccc1 (stereo partly drawn) [compound 3, (2-((3S,6S)-3-((S)-5-Amino-1-(benzylamino)-1,5-dioxopentan-2-ylcarbamoyl)-5-oxodecahydropyrrolo[1,2-a]azocin-6-ylcarbamoyl)-1H-indol-5-yl)difluoromethylphosphonic acid]
Ki [8]: 7 nM | binding potency relative to compound 2 ([8]; Ki ratio): 5 times

SMILES: Nc1cccc2c1CN(C1CCC(=O)NC1=O)C2=O (centres unmarked) [lenalidomide, reference compound]
effect on STAT3 transcriptional activity ([3]; MOLM-16 STAT3 reporter, 24 hr): no significant effect | effect on SD-36-induced depletion of STAT3 protein [1]: blocked | IC50 ([13]; Homo sapiens, read-out: IC50, proliferation): > 10000 nM | IC50 [14]: ~4000 nM
